Compound activity from PubChem BioAssay.
This is a sample that favours compounds with a hit; in the whole collection about 1.3% have one here.
procasp7 counter: activates human procaspase-7, counter-screen for procaspase-3 activators | hit rate 0.093% among 330,000 | P55210 | activation, % at 8.5 µM | recombinant procaspase-7, Ac-DEVD-pNA absorbance 405 nm; D23A/D198A/D206A triple mutant, cannot self-cleave; scale: DMSO 0, 5 µM enzyme 100;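 active = percent activation above the screen-wide mean plus 3 SD, cut at about 25% in these data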
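Replicates: singlicate. Assay system: Procaspase-7 triple mutant (PC-7 D3A). Signal: 405 nm absorbance of p-nitroaniline. Times: 1 h preincubation, 2 h reaction. Buffer or medium: Zinc-free HEPES pH 7.4 with 300 mM NaCl, 0.01% Triton X-100. Also added: DEVD-pNA substrate. Benchmarks: DMSO wells as 0%, DMSO with 5 µM added PC-7 as 100%.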
CHT inh: inhibitors of human choline transporter CHT | Q9GZV3 | CHT-expressing cells, membrane potential dye, choline response; stronger effect = lower value | B-score at 10 µM | hit rate 0.86% among 310,000;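 active = B-score over 3 SD under the library average, and starting fluorescence ratio not unusually high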;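 also: choline stimulus applied at its EC90 after an EC20 pre-addition; B-score computed on integrated fluorescence ratio after choline addition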
Target sequence (Q9GZV3 whole entry, looked up): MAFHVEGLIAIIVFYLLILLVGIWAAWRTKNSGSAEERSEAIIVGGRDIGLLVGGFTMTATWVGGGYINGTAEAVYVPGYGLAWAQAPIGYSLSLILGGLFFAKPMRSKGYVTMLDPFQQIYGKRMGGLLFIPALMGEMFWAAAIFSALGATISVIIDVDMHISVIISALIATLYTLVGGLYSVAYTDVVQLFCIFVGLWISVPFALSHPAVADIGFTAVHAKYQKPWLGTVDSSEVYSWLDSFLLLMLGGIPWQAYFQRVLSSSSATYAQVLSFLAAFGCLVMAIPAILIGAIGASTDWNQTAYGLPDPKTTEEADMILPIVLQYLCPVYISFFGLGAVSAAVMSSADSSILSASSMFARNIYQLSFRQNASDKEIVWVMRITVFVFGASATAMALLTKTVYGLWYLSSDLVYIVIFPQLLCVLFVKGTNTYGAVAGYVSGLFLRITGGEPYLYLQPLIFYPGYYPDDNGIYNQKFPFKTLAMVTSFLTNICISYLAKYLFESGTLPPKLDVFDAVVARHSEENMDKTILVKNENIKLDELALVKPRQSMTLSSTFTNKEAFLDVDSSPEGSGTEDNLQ
proCasp3 act: procaspase-3 (human) activation; P42574; recombinant procaspase-3 D3A, Ac-DEVD-pNA absorbance 405 nm; activation, % at 8.5 µM; hit rate 0.11% among 330,000; AID 463141;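 active = activation above the mean of all tested compounds plus 3 SD, cut at about 21% in these data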;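 also: 0% = DMSO alone and 100% = DMSO wells spiked with extra 5 µM PC-3 D3A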
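material = Procaspase-3 D3A mutant | probe or stimulus = Ac-DEVD-pNA | compound = single dose, 8.5 µM nominal compound, 0.8% DMSO | timing = 1 h preincubation, 2 h reaction | measured by = 405 nm absorbance of p-nitroaniline, reads at 0 and 120 min | benchmarks = DMSO-only low control, 5 µM PC-3 D3A high control | repeats = singlicate, each compound tested once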
CHT allo act: allosterically activates the human high affinity choline transporter; Q9GZV3; CHT-expressing cells, membrane potential dye, choline EC20; stronger effect = higher value; LV-AA mutant CHT in HEK293 cells; B-score at 10 µM; hit rate 0.49% among 310,000;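 active = initial fluorescence not abnormally high and integrated response B-score, plate-corrected, over 3 SD above library mean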
procasp7 triplic: counter-screen: procaspase-7 (human) activation in triplicate | shares compounds with proCasp3 act | recombinant procaspase-7, Ac-DEVD-pNA absorbance; asp23/198/206-to-Ala mutant, cannot self-cleave | activation, % at 8.5 µM | 210 tested, under 10 active | AID 488941;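 active = mean activation above a set limit taken from an earlier procaspase-7 screen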;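 also: 0% = DMSO wells and 100% = DMSO plus 5 µM procaspase-7 enzyme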
procasp3 conf: confirmation of human procaspase-3 activators; AID 488954; hit rate 10% among 210; shares compounds with proCasp3 act; activation, % at 8.5 µM; recombinant PC-3 D3A, Ac-DEVD-pNA absorbance 405 nm; 100% is higher-enzyme control;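 active = mean activation above a set limit carried over from the earlier primary screen, cut at about 22% in these data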
* marks the source's active call; other numbers are inactive results; i = inactive; . = no result shown.

SMILES | procasp7 counter | CHT inh | proCasp3 act | CHT allo act | procasp7 triplic | procasp3 conf
COc1ccccc1N1CCN(C(=O)c2cc(=O)c3c(C)cc(C)cc3o2)CC1 | -3 | i | -4 | i | . | .
O=C(CSc1ccc2ccccc2n1)NCCCN1CCCC1=O | 0 | . | 1 | . | . | .
COc1cc(C(=O)NCCC(=O)NC(C)CCc2ccccc2)cc(OC)c1OC (stereo not given) | 4 | i | 1 | i | . | .
Cc1c(O)ccc2c(CN3CCN(C/C=C/c4ccccc4)CC3)cc(=O)oc12 | 23 | i | 24* | i | -20 | -15
CCC(C)NC(=O)CNC(=O)c1nn(-c2ccc(OC)c(Cl)c2)c(=O)c2ccccc12 (stereo not given) | 3 | i | 22* | i | 3 | 3
CCCCn1c(N)c(N(CCC(C)C)C(=O)C2CCN(C(=O)c3ccccc3C)CC2)c(=O)[nH]c1=O | 2 | i | 3 | i | . | .
O=c1c2ccccc2c(-c2ccccc2)nn1-c1cc(Cl)cc(Cl)c1 | 3 | i | 22* | i | 3 | 6
COc1ccc(N(CC(=O)NCCSc2ccc(C)cc2)S(=O)(=O)c2ccccc2)c(OC)c1 | -2 | i | 9 | i | . | .
Cc1cc(N2CCCCC2)nc2ccccc12 | 0 | i | 3 | i | . | .
Cc1[nH]c2ccccc2c1C(=O)COC(=O)c1nccnc1N | 9 | . | 8 | . | . | .
Cc1ccc(S(=O)(=O)Nc2ccc(-c3nc4ccc(C)cc4s3)cc2)cc1 | 23 | i | 23* | i | 13 | 13
N=c1c(S(=O)(=O)c2ccccc2)cc2c(=O)n3ccccc3nc2n1C1CCCC1 | -17 | i | 30* | i | -22 | -14
CCc1nnc(NC(=O)CSc2nnc3c(C)cc4c(C)ccc(C)c4n23)s1 | 0 | i | 22* | i | 3 | 4
Cc1ccccc1C(=O)N1CCC(C(=O)Nc2nc3ccc(F)cc3s2)CC1 | 3 | i | 23* | i | 3 | 7
O=C(CN1CCOCC1)Nc1ccc([N+](=O)[O-])cc1 | -3 | i | 0 | i | . | .
O=C(N/N=C\c1c(O)ccc2ccccc12)c1ccc(O)cc1 | 3 | i | 21* | i | -14 | -15
Cc1ccccc1Oc1nc2c(C)cccn2c(=O)c1/C=C(\C#N)C(=O)NC1CCS(=O)(=O)C1 (stereo not given) | 0 | i | 0 | i | . | .
N#Cc1c(N)oc(-c2ccccc2)c1-c1ccccc1 | -19 | i | -9 | i | . | .
Cc1ccc(S(=O)(=O)Oc2ccc(/C=C(/NC(=O)c3ccccc3)C(=O)O)cc2)cc1 | 0 | i | 57* | i | 3 | 4
O=C1OCCN1C(=O)[C@H]1[C@H](c2ccc(Cl)cc2)C(c2ccc(F)cc2)=NN1c1ccc(Br)cc1 | 16 | . | 27* | . | -23 | -13
Cc1cc(C)c(C)c(S(=O)(=O)NCCCN2CCCC2=O)c1C | 11 | i | 5 | i | . | .
Cn1c(SCc2ccccc2F)nc2ccccc2c1=O | 6 | i | 22* | i | 1 | 3
O=S(=O)(NC1CCCCC1)c1ccc(S(=O)(=O)N2CCN3CCCC3C2)cc1 (stereo not given) | 9 | i | 37* | i | 3 | 5
CC(C)c1cc(CNC(=O)C2CCC(=O)N(Cc3ccccc3F)C2)on1 (stereo not given) | -3 | i | 7 | i | . | .
Cc1cc(N2CCN(C)CC2)nc2ccc(NC(=S)NCCCN3CCc4ccccc4C3)cc12 | 2 | i | -1 | i | . | .
COc1ccc2cc(S(=O)(=O)NCCCN3CCOCC3)ccc2c1 | -4 | i | 22* | i | 2 | 6
CCOC(=O)N1CCC(=NNc2ccnc3cc(Cl)ccc23)CC1 | -32 | i | -6 | i | . | .
CCC(C(=O)OCC(=O)N1CCN(c2ccc(OC)cc2)CC1)c1ccccc1 (stereo not given) | 2 | . | 9 | . | . | .
Cn1c(N)nc2nc(CCc3ccccc3)c(=O)[nH]c2c1=O | 6 | i | 22* | i | -22 | -14
